From paper PMC4051287 (Molecular cancer therapeutics, 2014)
Square brackets hold non-standard residues; d marks the D form. Peptide text beside a SMILES is read from it. * marks the point of attachment. Dolaproine = CO[C@@H]([C@@H]1CCCN1)[C@@H](C)C(=O)O; Dil = CC[C@H](C)[C@H](NC)[C@@H](CC(=O)O)OC; X1 = C[C@@H](N*)[C@@H](O)c1ccccc1; NMeV = CN[C@H](C(=O)O)C(C)C

Assays:
Py230 tumors = assay: Therapeutic study, Py230 syngeneic tumors; type: in vivo, mice
Method in brief: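 Tumors reach 5–7 mm diameter in 5–6 weeks. Test compound (MMAE conjugate) dosed at 0.2mg/kg MMAE, ~6.5 nanomoles of conjugate. Free MMAE and controls run alongside. Tumor volume followed.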

[1] = cited from earlier work

CC[C@H](C)[C@@H]([C@@H](CC(=O)N1CCC[C@H]1[C@H](OC)[C@@H](C)C(=O)N[C@H](C)[C@@H](O)c1ccccc1)OC)N(C)C(=O)[C@@H](NC(=O)[C@@H](NC)C(C)C)C(C)C [MMAE, Monomethylauristatin E] (H-[NMeV]V[Dil][Dolaproine]-X1)
final tumor mass, dose finding (Py230 tumors; Py230, MMAE at concentrations up to 0.6mg/kg): Only the tumors treated at the highest dose had a reduction in final mass
effect on tumor growth (Py230 tumors; Py230, immunocompetent mice, 0.2mg/kg MMAE): no impact on tumor growth
maximum tolerated dose [1]: 0.5 to 1.0 mg/kg
